This passage reports IC50 results from ChEMBL document CHEMBL1156877, “Discovery of 6-benzyloxyquinolines as c-Met selective kinase inhibitors” (Bioorg Med Chem Lett, 2010).

Assay [1] deals with A549. Description: Cytotoxicity against human A549 cells after 96 hrs by WST8 assay. The conditions noted are these: A549, 96 h. For orientation: Tetrazolium dyes change colour on reduction, which living cells bring about.
Assay [2] concerns the target RAC-alpha serine/threonine-protein kinase (Homo sapiens, UniProt P31749). Description: Inhibition of recombinant AKT1 by IMAP assay. The procedure, abridged: (§1)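 Recombinant enzyme mixed with test compound and substrate peptide/ATP solution, incubated 90 min at 30 °C; enzyme quantity, ATP, substrate and cation set per kinase. IMAP reagent then added for 5 min at room temperature, and peptide phosphorylation quantified by fluorescence polarization.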

Assay [3] concerns the target T1, Tyrosine-protein kinase receptor UFO (Homo sapiens, UniProt P30530).
T1 sequence (P30530 whole entry): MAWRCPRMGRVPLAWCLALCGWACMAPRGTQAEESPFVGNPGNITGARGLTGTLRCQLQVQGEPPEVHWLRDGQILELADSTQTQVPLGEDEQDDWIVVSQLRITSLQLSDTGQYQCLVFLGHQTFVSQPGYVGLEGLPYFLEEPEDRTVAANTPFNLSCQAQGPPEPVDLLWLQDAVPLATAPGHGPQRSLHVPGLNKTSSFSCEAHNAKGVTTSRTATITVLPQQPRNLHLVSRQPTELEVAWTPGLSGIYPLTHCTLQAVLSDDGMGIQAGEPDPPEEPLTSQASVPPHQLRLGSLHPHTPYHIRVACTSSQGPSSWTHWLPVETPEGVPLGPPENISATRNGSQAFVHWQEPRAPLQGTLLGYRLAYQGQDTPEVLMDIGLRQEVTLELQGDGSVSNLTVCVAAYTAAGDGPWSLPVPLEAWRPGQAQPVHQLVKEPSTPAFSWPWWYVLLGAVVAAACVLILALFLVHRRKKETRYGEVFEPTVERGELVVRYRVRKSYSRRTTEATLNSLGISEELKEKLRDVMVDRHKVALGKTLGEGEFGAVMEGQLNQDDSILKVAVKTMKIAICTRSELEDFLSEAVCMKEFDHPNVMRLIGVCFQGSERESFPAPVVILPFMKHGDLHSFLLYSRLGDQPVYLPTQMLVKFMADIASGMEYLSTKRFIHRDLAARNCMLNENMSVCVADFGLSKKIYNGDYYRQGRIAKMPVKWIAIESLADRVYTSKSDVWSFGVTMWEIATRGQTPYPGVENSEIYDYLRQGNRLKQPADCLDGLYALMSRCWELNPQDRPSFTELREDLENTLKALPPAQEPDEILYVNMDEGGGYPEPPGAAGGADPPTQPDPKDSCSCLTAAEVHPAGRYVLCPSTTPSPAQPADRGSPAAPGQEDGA
Description: Inhibition of recombinant AXL by TR-FRET assay. The procedure, abridged: (§2)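 Recombinant tyrosine kinase incubated with test compound and substrate peptide/ATP for 90 min at 30 °C; enzyme amount, ATP level, substrate and cation vary by kinase. Reaction stopped, then TR-FRET reagent with europium-labelled anti-phospho-substrate antibody added for 5 min at room temperature; substrate phosphorylation read as time-resolved fluorescence.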
A general note: Time-resolved FRET reads energy transfer from a long-lived donor to a nearby acceptor.

The test system of assay [4] is ASPC1. Description: Cytotoxicity against human AsPC1 cells after 96 hrs by WST8 assay. The conditions noted are these: ASPC1, 96 h.
Assay [5] in a line: Inhibition of recombinant PKA by IMAP assay. In outline: as §1
The target of assay [6] is Cyclin-dependent kinase 2 (Homo sapiens, UniProt P24941). Description: Inhibition of recombinant CDK2 by IMAP assay. The procedure, abridged:
as §1

Assay [7] concerns the target Fibroblast growth factor receptor 2 (Homo sapiens, UniProt P21802). Description: Inhibition of recombinant FGFR2 by TR-FRET assay. The procedure, abridged: as §2
In assay [8] the test system is COLO 205. Description: Cytotoxicity against human COLO205 cells after 96 hrs by WST8 assay. The conditions noted are these: COLO 205, 96 h.
Assay [9] deals with Protein-tyrosine kinase 6 (Homo sapiens, UniProt Q13882). Description: Inhibition of recombinant BRK by TR-FRET assay. In outline: as §2
Assay [10] has as its system Calu-6. Description: Cytotoxicity against human Calu6 cells after 96 hrs by WST8 assay. The conditions noted are these: Calu-6, 96 h.
The target of assay [11] is Insulin-like growth factor 1 receptor (Homo sapiens, UniProt P08069). Description: Inhibition of recombinant IGF1R by TR-FRET assay. In outline: as §2
For assay [12], the system named is NCI-N87. Description: Cytotoxicity against human NCI-N87 cells after 96 hrs by WST8 assay. The conditions noted are these: NCI-N87, 96 h.
Assay [13] addresses T2, Aurora kinase A (Homo sapiens, UniProt O14965).
T2 sequence (O14965 whole entry): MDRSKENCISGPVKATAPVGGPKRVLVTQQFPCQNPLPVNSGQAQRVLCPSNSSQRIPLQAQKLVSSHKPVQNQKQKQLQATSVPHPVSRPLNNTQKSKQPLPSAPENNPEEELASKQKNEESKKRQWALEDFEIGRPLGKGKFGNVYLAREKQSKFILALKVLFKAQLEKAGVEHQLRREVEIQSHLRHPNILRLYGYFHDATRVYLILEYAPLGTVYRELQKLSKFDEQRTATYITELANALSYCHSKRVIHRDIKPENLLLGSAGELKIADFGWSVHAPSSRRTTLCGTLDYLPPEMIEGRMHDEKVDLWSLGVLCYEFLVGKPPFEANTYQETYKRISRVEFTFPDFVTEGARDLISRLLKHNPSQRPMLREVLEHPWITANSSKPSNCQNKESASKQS
Description: Inhibition of recombinant Aurora A by IMAP assay. In outline:
as §1

Fibroblast growth factor receptor 2, sequence (P21802 whole entry): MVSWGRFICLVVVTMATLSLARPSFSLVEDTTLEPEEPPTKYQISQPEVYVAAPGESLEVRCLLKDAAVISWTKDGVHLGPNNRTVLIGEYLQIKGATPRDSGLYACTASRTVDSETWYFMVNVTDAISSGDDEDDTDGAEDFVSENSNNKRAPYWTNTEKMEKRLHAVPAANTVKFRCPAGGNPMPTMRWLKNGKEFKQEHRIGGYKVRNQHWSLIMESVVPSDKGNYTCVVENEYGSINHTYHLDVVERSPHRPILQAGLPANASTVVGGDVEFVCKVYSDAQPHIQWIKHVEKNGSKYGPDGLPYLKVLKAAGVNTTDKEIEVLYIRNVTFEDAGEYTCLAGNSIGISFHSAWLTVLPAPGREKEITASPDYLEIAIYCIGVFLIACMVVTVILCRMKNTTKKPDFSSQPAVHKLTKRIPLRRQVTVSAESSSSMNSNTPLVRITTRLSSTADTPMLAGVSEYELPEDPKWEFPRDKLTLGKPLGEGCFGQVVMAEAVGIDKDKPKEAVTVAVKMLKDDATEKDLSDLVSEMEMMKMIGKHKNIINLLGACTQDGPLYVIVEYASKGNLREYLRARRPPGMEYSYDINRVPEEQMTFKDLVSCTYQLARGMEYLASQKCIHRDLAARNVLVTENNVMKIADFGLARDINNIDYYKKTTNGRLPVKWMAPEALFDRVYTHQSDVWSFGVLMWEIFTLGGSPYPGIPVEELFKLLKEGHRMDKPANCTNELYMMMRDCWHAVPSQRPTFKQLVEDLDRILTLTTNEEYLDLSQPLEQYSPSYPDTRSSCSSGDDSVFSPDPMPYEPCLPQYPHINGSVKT
RAC-alpha serine/threonine-protein kinase, sequence (P31749 whole entry): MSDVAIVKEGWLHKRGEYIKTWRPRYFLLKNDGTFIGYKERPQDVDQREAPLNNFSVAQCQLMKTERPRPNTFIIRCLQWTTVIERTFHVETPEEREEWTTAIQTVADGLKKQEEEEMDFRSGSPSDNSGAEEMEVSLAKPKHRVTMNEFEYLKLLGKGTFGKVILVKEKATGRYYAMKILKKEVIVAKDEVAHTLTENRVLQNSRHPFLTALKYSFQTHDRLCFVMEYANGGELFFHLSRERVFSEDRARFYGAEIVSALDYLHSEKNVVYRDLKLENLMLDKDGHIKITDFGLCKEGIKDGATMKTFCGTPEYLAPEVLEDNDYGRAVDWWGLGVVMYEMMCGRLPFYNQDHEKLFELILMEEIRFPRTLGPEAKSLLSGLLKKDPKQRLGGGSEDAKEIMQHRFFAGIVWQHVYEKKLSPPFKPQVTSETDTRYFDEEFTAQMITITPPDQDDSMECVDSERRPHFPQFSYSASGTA
Protein-tyrosine kinase 6, sequence (Q13882 whole entry): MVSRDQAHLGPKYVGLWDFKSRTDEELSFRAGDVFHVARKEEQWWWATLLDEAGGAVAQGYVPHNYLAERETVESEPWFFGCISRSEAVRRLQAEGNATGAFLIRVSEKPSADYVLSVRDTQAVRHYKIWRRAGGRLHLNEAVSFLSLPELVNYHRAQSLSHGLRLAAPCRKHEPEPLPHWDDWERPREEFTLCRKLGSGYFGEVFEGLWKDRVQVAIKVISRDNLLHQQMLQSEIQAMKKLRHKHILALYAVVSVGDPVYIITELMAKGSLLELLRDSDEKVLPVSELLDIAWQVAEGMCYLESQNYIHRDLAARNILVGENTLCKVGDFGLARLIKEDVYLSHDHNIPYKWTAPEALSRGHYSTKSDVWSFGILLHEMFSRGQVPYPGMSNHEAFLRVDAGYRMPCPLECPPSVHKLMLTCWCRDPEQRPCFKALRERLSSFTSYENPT
Insulin-like growth factor 1 receptor, sequence (P08069 31-736 limits assumed): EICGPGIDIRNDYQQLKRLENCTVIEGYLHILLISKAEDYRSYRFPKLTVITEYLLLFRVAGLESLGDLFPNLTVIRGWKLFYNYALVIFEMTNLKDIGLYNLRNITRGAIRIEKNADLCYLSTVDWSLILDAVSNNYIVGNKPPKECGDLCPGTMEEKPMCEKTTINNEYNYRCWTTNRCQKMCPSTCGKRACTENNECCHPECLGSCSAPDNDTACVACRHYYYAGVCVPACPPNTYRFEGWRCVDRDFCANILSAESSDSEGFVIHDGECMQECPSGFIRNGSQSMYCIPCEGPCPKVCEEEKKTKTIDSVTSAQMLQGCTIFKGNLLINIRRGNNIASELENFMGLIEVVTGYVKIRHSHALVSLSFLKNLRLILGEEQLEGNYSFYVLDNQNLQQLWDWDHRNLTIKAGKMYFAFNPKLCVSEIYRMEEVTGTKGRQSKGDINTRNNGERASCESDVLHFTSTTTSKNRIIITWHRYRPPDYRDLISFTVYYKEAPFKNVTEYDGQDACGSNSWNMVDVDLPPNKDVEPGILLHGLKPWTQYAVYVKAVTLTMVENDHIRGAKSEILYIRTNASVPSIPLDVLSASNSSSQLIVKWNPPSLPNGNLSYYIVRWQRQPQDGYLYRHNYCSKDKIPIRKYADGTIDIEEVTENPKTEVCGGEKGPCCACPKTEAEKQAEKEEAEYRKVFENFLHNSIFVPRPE
Insulin-like growth factor 1 receptor, sequence (P08069 741-1367 limits assumed): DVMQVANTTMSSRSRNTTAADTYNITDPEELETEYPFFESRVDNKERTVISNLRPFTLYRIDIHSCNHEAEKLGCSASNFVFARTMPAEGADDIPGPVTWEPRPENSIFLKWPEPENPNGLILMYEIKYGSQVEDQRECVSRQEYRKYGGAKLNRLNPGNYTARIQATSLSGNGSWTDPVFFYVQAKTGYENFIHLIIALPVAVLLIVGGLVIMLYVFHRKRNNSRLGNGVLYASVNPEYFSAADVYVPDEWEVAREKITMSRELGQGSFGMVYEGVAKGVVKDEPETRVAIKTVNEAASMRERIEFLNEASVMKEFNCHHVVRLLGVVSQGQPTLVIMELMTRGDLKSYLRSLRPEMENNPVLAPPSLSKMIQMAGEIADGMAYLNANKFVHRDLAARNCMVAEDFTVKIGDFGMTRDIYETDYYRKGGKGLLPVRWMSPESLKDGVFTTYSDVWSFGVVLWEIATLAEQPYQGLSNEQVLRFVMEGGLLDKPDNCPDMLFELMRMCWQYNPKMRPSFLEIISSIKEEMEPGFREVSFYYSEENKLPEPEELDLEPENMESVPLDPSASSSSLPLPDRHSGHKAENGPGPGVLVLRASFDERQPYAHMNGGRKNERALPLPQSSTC

Turning to `C[C@@H](Oc1ccc2ncc(C3CC3C(N)=O)cc2c1)c1c(Cl)ccc(F)c1Cl` (stereo partly drawn), the IC50 in assay [1] is more than 1 µM; in [2], more than 50 µM; in [3] it was 0.43 µM; in [4], more than 1 µM; in [5], more than 50 µM; in assay [6] it was more than 50 µM. Further, the IC50 in [7] was 12 µM; in assay [8], more than 1 µM; in assay [9] it was more than 50 µM; in [10], more than 1 µM; in assay [11], 27 µM; in assay [12] it was more than 1 µM. Also, the 50% inhibitory concentration (IC50) in [13] was 22 µM.

As usually defined, the IC50 is the midpoint of a concentration-inhibition curve.
